MAC, MIC and solubility data for 3 compounds are collected here from ChEMBL document CHEMBL1141552, “Synthesis and antitubercular activity of 7-(R)- and 7-(S)-methyl-2-nitro-6-(S)-(4-(trifluoromethoxy)benzyloxy)-6,7-dihydro-5H-imidazo[2,1-b][1,3]oxazines, analogues of PA-824” (Bioorg Med Chem Lett, 2008).

Converted amounts (≈) assume the structure as drawn.

The subject of series [1] is Mycobacterium tuberculosis. As to the kind of experiment: Antitubercular activity against Mycobacterium tuberculosis H37Rv by oxygen depletion assay. The format is functional. The procedure, abridged:
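Early-log Mtb cultures in Dubos broth were diluted 100-fold and sealed at a 0.5 head-space ratio, then stirred for 20 days to reach NRP-2. The cells were handled anaerobically and exposed to 1.95–500 μM drug in two-fold dilutions for 7 days at 37°C. After three washes, the cells were spotted on 7H11 agar for 3 weeks. MAC was taken as the concentration giving 90% reduction in visible growth.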

Series [2] deals with Mycobacterium tuberculosis. As to the kind of experiment: Antitubercular activity against Mycobacterium tuberculosis H37Rv under aerobic conditions. The format is functional. The procedure, abridged:
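Broth dilution MIC99 against Mtb H37Rv (ATCC 27294) and its H37Rv mutants under aerobic conditions. Compound stocks were made in DMSO at 20 mM.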

Series [3] can be described thus: Aqueous solubility of the compound. Type of series: physicochemical. The procedure, abridged:
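Excess solid (3–5 mg) shaken in 0.5 mL water for 3 days, then centrifuged at 10,000g for 5 min. Supernatant diluted in water and analysed by LC/MS with UV peak area at 310 nm. Concentration read from a previously determined calibration curve, corrected for dilution.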

Compound `C[C@@H]1Oc2nc([N+](=O)[O-])cn2C[C@@H]1OCc1ccc(OC(F)(F)F)cc1` displayed an MAC in series [1] of 16 µM. In series [2], the MIC (commonly the lowest concentration that inhibits growth of the organism) amounted to 0.2 µM (≈ 0.0747 µg/mL). For the same compound, the solubility (in general, the concentration that dissolves in the medium under given conditions) in series [3] was found to be 0.00989 mg/mL (≈ 26.5 µM).
Consider `O=[N+]([O-])c1cn2c(n1)OC[C@@H](OCc1ccc(OC(F)(F)F)cc1)C2` [PRETOMANID], for which the MAC in series [1] amounted to 8 µM. This compound returned an MIC in series [2] of 0.4 µM (≈ 0.144 µg/mL). Also, in series [3], the solubility turned out to be 0.0102 mg/mL (≈ 28.4 µM).
The like results for `C[C@H]1Oc2nc([N+](=O)[O-])cn2C[C@@H]1OCc1ccc(OC(F)(F)F)cc1` were, in that order, 8 µM, 0.2 µM (≈ 0.0747 µg/mL) and 0.0103 mg/mL (≈ 27.6 µM).
